# Test results published in ChEMBL document CHEMBL3244396, “Synthesis and antileukemic activity of 5-substituted 2,3-dihydro-6,7-bis(hydroxymethyl)-1H-pyrrolizine diesters” (J Med Chem, 1977).
# Tests used:
# [1] = tested on: L1210; test: Antileukemic activity against mouse L1210 cells allografted in female BDF1 mouse assessed as host mean survival time at 200 mg/kg, ip administered daily for 9 days as Klucel suspension starting 24 hrs after tumor inoculation relative to control; type: functional; settings: route intraperitoneal
# How it was run: (§1)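 L1210 leukemia given as an ascitic fluid cell inoculum, ip, to mice of the strain and sex in each line. Test material was given ip for nine daily doses starting 24 h after inoculation, in a Klucel (hydroxypropylcellulose) suspension. Read-out is mean survival time as %T/C versus controls, with >125 taken as significant.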
# [2] = tested on: L1210; test: Antileukemic activity against mouse L1210 cells allografted in female BDF1 mouse assessed as change in body weight at 200 mg/kg, ip administered daily for 9 days as Klucel suspension starting 24 hrs after tumor inoculation; type: functional; settings: route intraperitoneal
# How it was run: (§2)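 Ascitic fluid carrying L1210 cells was inoculated ip. Compound was given ip as a Klucel (hydroxypropylcellulose) suspension in nine daily doses, starting 24 h after inoculation. Body-weight difference (treated minus control) was recorded on day 5. Survival was scored as %T/C of mean survival time.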
# [3] = tested on: P388; test: Antitumor activity against mouse P388 cells allografted in female CDF1 mouse assessed as change in body weight at 400 mg/kg, ip administered daily for 9 days as saline with Tween-80 solution starting 24 hrs after tumor inoculation; type: functional; settings: route intraperitoneal
# How it was run: (§3)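 Ascitic fluid carrying P388 cells was inoculated ip. Compound was given ip in nine daily doses, starting 24 h after inoculation, in Klucel (hydroxypropylcellulose) suspension or in saline with Tween-80. Body-weight difference (treated minus control) was recorded on day 5. Survival was scored as %T/C of median survival time, and 30-day survival counted as cure.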
# [4] = tested on: L1210; test: Antileukemic activity against mouse L1210 cells allografted in female BDF1 mouse assessed as change in body weight at 100 mg/kg, ip administered daily for 9 days as Klucel suspension starting 24 hrs after tumor inoculation; type: functional; settings: route intraperitoneal; how it was run: as §2
# [5] = tested on: L1210; test: Antileukemic activity against mouse L1210 cells allografted in female BDF1 mouse assessed as host mean survival time at 50 mg/kg, ip administered daily for 9 days as Klucel suspension starting 24 hrs after tumor inoculation relative to control; type: functional; settings: route intraperitoneal; how it was run: as §1
# [6] = tested on: Mus musculus; test: Toxicity in female BDF1 mouse allografted with mouse L1210 cells assessed as animal survival at 200 mg/kg, ip administered daily for 9 days as Klucel suspension starting 24 hrs after tumor inoculation measured on fifth day; type: organism-based; design: dose 200 mg/kg, route intraperitoneal; settings: in vivo
# How it was run: (§4)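 L1210 leukemia passaged as ascitic fluid and inoculated ip. Test agent given ip as a Klucel (hydroxypropylcellulose) suspension, nine daily doses starting 24 h after tumor inoculation. Acute toxicity read as toxicity-day survivors per group (out of 6), recorded on day 5. Animal weight difference T − C was also recorded. Follows NCI screening protocols.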
# [7] = tested on: P388; test: Antitumor activity against mouse P388 cells allografted in female CDF1 mouse assessed as disease cures by measuring 30-days host survival at 100 mg/kg, ip administered daily for 9 days as saline with Tween-80 solution starting 24 hrs after tumor inoculation relative to control; type: functional; settings: route intraperitoneal
# How it was run: (§5)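 P388 ascitic cell inoculum given ip to CDF1 mice of the sex in each line. Nine daily ip doses in saline with Tween-80 as vehicle, starting 24 h after inoculation. Median survival time expressed as %T/C (>125 significant); "cure" defined as 30-day survival.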
# [8] = tested on: P388; test: Antitumor activity against mouse P388 cells allografted in female CDF1 mouse assessed as disease cures by measuring 30-days host survival at 200 mg/kg, ip administered daily for 9 days as saline with Tween-80 solution starting 24 hrs after tumor inoculation relative to control; type: functional; settings: route intraperitoneal; how it was run: as §5
# [9] = tested on: P388; test: Antitumor activity against mouse P388 cells allografted in female CDF1 mouse assessed as disease cures by measuring 30-days host survival at 400 mg/kg, ip administered daily for 9 days as saline with Tween-80 solution starting 24 hrs after tumor inoculation relative to control; type: functional; settings: route intraperitoneal; how it was run: as §5
# [10] = tested on: Mus musculus; test: Toxicity in female CDF1 mouse allografted with mouse P388 cells assessed as animal survival at 200 mg/kg, ip administered daily for 9 days as saline with Tween-80 solution starting 24 hrs after tumor inoculation; type: organism-based; design: dose 200 mg/kg, route intraperitoneal; settings: in vivo
# How it was run: (§6)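 P-388 leukemia ascitic fluid implanted ip. Compound dosed ip in saline with Tween-80 vehicle, once daily for nine doses from 24 h after tumor inoculation. Acute toxicity scored as toxicity-day survivors per group. Survival was followed up to 30 days, with 30-day survival counted as "cure". Follows NCI screening protocols.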
# [11] = tested on: L1210; test: Antileukemic activity against mouse L1210 cells allografted in female BDF1 mouse assessed as change in body weight at 50 mg/kg, ip administered daily for 9 days as Klucel suspension starting 24 hrs after tumor inoculation; type: functional; settings: route intraperitoneal; how it was run: as §2
# [12] = tested on: P388; test: Antitumor activity against mouse P388 cells allografted in female CDF1 mouse assessed as change in body weight at 100 mg/kg, ip administered daily for 9 days as saline with Tween-80 solution starting 24 hrs after tumor inoculation; type: functional; settings: route intraperitoneal; how it was run: as §3
# [13] = tested on: Mus musculus; test: Toxicity in female BDF1 mouse allografted with mouse L1210 cells assessed as animal survival at 100 mg/kg, ip administered daily for 9 days as Klucel suspension starting 24 hrs after tumor inoculation measured on fifth day; type: organism-based; design: dose 100 mg/kg, route intraperitoneal; settings: in vivo
# How it was run: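 Female BDF1 mice bearing ip ascitic L1210 inoculum got nine daily ip doses in a Klucel suspension, starting 24 h after tumor inoculation. Toxicity was scored as toxicity-day survivors out of the group, recorded on the fifth day. Animal weight difference (T − C) was also tabulated.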
# [14] = tested on: Mus musculus; test: Toxicity in female CDF1 mouse allografted with mouse P388 cells assessed as animal survival at 400 mg/kg, ip administered daily for 9 days as saline with Tween-80 solution starting 24 hrs after tumor inoculation; type: organism-based; design: dose 400 mg/kg, route intraperitoneal; settings: in vivo; how it was run: as §6
# [15] = tested on: Mus musculus; test: Toxicity in female BDF1 mouse allografted with mouse L1210 cells assessed as animal survival at 50 mg/kg, ip administered daily for 9 days as Klucel suspension starting 24 hrs after tumor inoculation measured on fifth day; type: organism-based; design: dose 50 mg/kg, route intraperitoneal; settings: in vivo; how it was run: as §4
# [16] = tested on: L1210; test: Antileukemic activity against mouse L1210 cells allografted in female BDF1 mouse assessed as host mean survival time at 100 mg/kg, ip administered daily for 9 days as Klucel suspension starting 24 hrs after tumor inoculation relative to control; type: functional; settings: route intraperitoneal; how it was run: as §1
# [17] = tested on: Mus musculus; test: Toxicity in female CDF1 mouse allografted with mouse P388 cells assessed as animal survival at 100 mg/kg, ip administered daily for 9 days as saline with Tween-80 solution starting 24 hrs after tumor inoculation; type: organism-based; design: dose 100 mg/kg, route intraperitoneal; settings: in vivo; how it was run: as §6
# [18] = tested on: P388; test: Antitumor activity against mouse P388 cells allografted in female CDF1 mouse assessed as change in body weight at 200 mg/kg, ip administered daily for 9 days as saline with Tween-80 solution starting 24 hrs after tumor inoculation; type: functional; settings: route intraperitoneal; how it was run: as §3
compound,measurement,setting,value
COC(=O)c1c(C(=O)OC)c(-c2ccc(Cl)c(Cl)c2)n2c1CCC2,T/C,[1],98%
same,Activity,[2],1.1 g
same,Activity,[3],-0.2 g
same,Activity,[4],3.4 g
same,T/C,[5],91%
same,Activity,[6],Non-toxic
same,T/C,[7],87%
same,T/C,[8],89%
same,T/C,[9],88%
same,Activity,[10],Non-toxic
same,Activity,[11],2.8 g
same,Activity,[12],0.2 g
same,Activity,[13],Non-toxic
same,Activity,[14],Non-toxic
same,Activity,[15],Non-toxic
same,T/C,[16],88%
same,Activity,[17],Non-toxic
same,Activity,[18],0.2 g
